ChEMBL document CHEMBL1157774, “Investigations of fungal secondary metabolites with potential anticancer activity” (J Nat Prod, 2010)
Calls of active or inactive are those of the source. The rule behind the calls is not given here.

Legend:
[1] = Growth inhibition of apoptosis-resistant human OE21 cells after 72 hrs by MTT assay; type: functional, cell-based; details: OE21, 72 h
How it was run: (§1)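 Cells seeded at 10 000 to 40 000 cells/mL, depending on line, and plated 24 h before treatment. Cultured 72 h with or without (control) compound. Viable cells measured by MTT reduction to formazan, absorbance at 570 nm (reference 630 nm). IC50 reported as mean ± SEM. Media carried 4 mM glutamine, gentamicin and penicillin-streptomycin. B16F10 grown in RPMI with 10% heat-inactivated FCS.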

A549 = test: Growth inhibition of apoptosis-resistant human A549 cells after 72 hrs by MTT assay; type: functional, cell-based; details: A549, 72 h; how it was run: as §1
Hs 683 = test: Growth inhibition of apoptosis-sensitive human Hs 683 cells after 72 hrs by MTT assay; type: functional, cell-based; details: Hs 683, 72 h; how it was run: as §1
SK-MEL-28 = test: Growth inhibition of apoptosis-resistant human SK-MEL-28 cells after 72 hrs by MTT assay; type: functional, cell-based; details: SK-MEL-28, 72 h; how it was run: as §1
B16-F10 [2] = test: Growth inhibition of apoptosis-sensitive mouse B16F10 cells after 72 hrs by MTT assay; type: functional, cell-based; details: B16-F10, 72 h; how it was run: as §1
[3] = Growth inhibition of apoptosis-resistant human U373 cells after 72 hrs by MTT assay; type: functional, cell-based, U-373MG ATCC; details: U373 MG; how it was run: as §1
B16-F10 [4] = test: Cytostatic effect against apoptosis-sensitive mouse B16F10 cells assessed as impairment of cell population development at 20 uM by quantitative video microscopy
B16-F10 [5] = test: Cytostatic effect against apoptosis-sensitive mouse B16F10 cells assessed as impairment of cell population development at 20 uM by quantitative video microscopy; type: functional, cell-based
How it was run: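 Computer-assisted phase-contrast microscopy (quantitative videomicroscopy) of B16F10 cells in RPMI with 10% heat-inactivated FCS, monitored 72 h without (control) or with compound. Time-lapse image sequences built into movies. Growth level taken as ratio of cell counts in first versus last frames. Cells counted in 1 mm2 fields at G×20, triplicate conditions, five fields each (15 fields per condition), mean ± SEM.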

| IC50 (A549) | IC50 (SK-MEL-28) | IC50 (B16-F10 [2]) | Compound | IC50 [1] | IC50 (Hs 683) | IC50 [3] | inhibition (B16-F10 [4]) | inhibition (B16-F10 [5]) |
| --- | --- | --- | --- | --- | --- | --- | --- | --- |
| 11 µM | 8 µM | 3000 nM | C/C=C/C=C/C(=O)[C@@H]1[C@@H]([C@]2(C)OC(=O)C(C)=C2O)C2\C(=C(O)/C=C/C=C/C)C(=O)[C@]1(C)C(=O)[C@@]2(C)O [BISLONGIQUINOLIDE] | 9 µM | 22 µM | 4 µM | – | – |
| 33 µM | 33 µM | 3000 nM | C/C=C/C=C/C(=O)C1=C(O)[C@@]2(C)C3C(C(=O)CC/C=C/C)=C(O)[C@@]4(C)C1[C@]1(C)O[C@@]4(O)[C@@]3(C)O[C@@]12O [DIHYDROTRICHODIMEROL] | 28 µM | 34 µM | 25 µM | Active | – |
| > 100 µM | > 100 µM | > 100000 nM | C[C@@H]1[C@@]2(C)CC[C@@H]3[C@H]2CC[C@@]1(C)O[C@@]3(C)O [SEIRICARDINE B] | > 100 µM | > 100 µM | > 100 µM | – | – |
| > 100 µM | > 100 µM | > 100000 nM | C[C@@H]1[C@@]2(C)CC[C@@H]3[C@H]2CC[C@@]1(C)O[C@]3(C)O [SEIRICARDINE C] | > 100 µM | > 100 µM | > 100 µM | – | – |

| Compound | IC50 (A549) | IC50 (SK-MEL-28) | IC50 (B16-F10 [2]) | IC50 [1] | IC50 (Hs 683) | IC50 [3] | inhibition (B16-F10 [4]) | inhibition (B16-F10 [5]) |
| --- | --- | --- | --- | --- | --- | --- | --- | --- |
| O[C@H]1[C@H]2c3cc4c(cc3CN3CCC(=C[C@@H]1O)[C@H]23)OCO4 [LYCORINE] | 2 µM | 2 µM | 2000 nM | 2 µM | 2 µM | 2 µM | – | Active |
| O=C1N[C@@H]2C(=C[C@H](O)[C@@H](O)[C@H]2O)c2cc3c(c(O)c21)OCO3 [NARCICLASINE] | 0.05 µM | 0.05 µM | 50 nM | 0.05 µM | 0.05 µM | 0.05 µM | – | – |
